# Data reported in ChEMBL document CHEMBL4028911, “Discovery of a Small-Molecule Bromodomain-Containing Protein 4 (BRD4) Inhibitor That Induces AMP-Activated Protein Kinase-Modulated Autophagy-Associated Cell Death in Breast Cancer” (J Med Chem, 2017).
# Activity calls are given as the source filed them. The rule behind the calls is not given here.
# Experiments:
# MDA-MB-231 [1] = experiment: Antiproliferative activity against human MDA-MB-231 cells after 24 hrs by MTT assay; type: functional, cell-based; conditions: MDA-MB-231, 24 h
# MCF7 [2] = experiment: Antiproliferative activity against human MCF7 cells after 24 hrs by MTT assay; type: functional, cell-based; conditions: MCF7, 24 h
# [3] = molecular target: Bromodomain-containing protein 4 (Homo sapiens, UniProt O60885); experiment: Inhibition of His/thioredoxin-tagged human recombinant BRD4 bromodomain-1 (43 to 166 residues) expressed in Escherichia coli BL21 Star (DE3) pre-incubated for 30 mins followed by biotinylated histone peptide H4 addition measured after 30 mins by AlphaScreen assay
# MCF7 [4] = experiment: Induction of autophagy in GFP/mRFP treated human MCF7 cells assessed as induction of LC3 puncta at 150 uM by fluorescence microscopic analysis; type: functional, cell-based
# How it was run: (§1)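 MCF-7 or MDA-MB-231 cells transfected with GFP/mRFP-LC3 plasmid, then treated with 150 µM for indicated times. GFP-LC3 puncta observed by fluorescence microscopy.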
# MDA-MB-231 [5] = experiment: Induction of autophagy in human MDA-MB-231 cells assessed as downregulation of p62/SQSTM1 expression at […] by Western blot analysis; type: functional, cell-based
# MCF7 [6] = experiment: Induction of autophagy in human MCF7 cells assessed as downregulation of p62/SQSTM1 expression at […] by Western blot analysis; type: functional, cell-based
# MDA-MB-231 [7] = experiment: Induction of autophagy in GFP/mRFP treated human MDA-MB-231 cells assessed as induction of LC3 puncta at 150 uM by fluorescence microscopic analysis; type: functional, cell-based; how it was run: as §1
Structure (SMILES),IC50 (MDA-MB-231 [1]),IC50 (MCF7 [2]),IC50 [3],Activity (MCF7 [4]),Activity (MDA-MB-231 [5]),Activity (MCF7 [6]),Activity (MDA-MB-231 [7])
O=c1[nH]c(-c2ccccc2)nc2sc3c(c12)CCC3,> 30 µM,> 30 µM,> 10 µM,–,–,–,–
O=c1[nH]c(-c2ccc(O)cc2)nc2sc3c(c12)CCN(Cc1ccccc1)C3,> 30 µM,17 µM,6.37 µM,–,–,–,–
O=c1[nH]c(-c2ccc(C(F)(F)F)cc2)nc2sc3c(c12)CCCCC3,> 30 µM,> 30 µM,> 10 µM,–,–,–,–
CCCc1cc2c(=O)[nH]c(-c3ccc(O)cc3)nc2s1,28.4 µM,> 30 µM,8.59 µM,–,–,–,–
O=c1[nH]c(-c2ccccc2)nc2sc3c(c12)CCN(Cc1ccccc1)C3,> 30 µM,> 30 µM,> 10 µM,–,–,–,–
CC1CCc2c(sc3nc(-c4cc(F)c(F)c(F)c4)[nH]c(=O)c23)C1 (configuration not stated),> 30 µM,> 30 µM,> 10 µM,–,–,–,–
COc1ccccc1-c1nc2sc3c(c2c(=O)[nH]1)CCN(C)C3,8.19 µM,5.6 µM,2.47 µM,–,–,–,–
CC1CCc2c(sc3nc(-c4cccc(Br)c4)[nH]c(=O)c23)C1 (configuration not stated),16.3 µM,2.69 µM,1.02 µM,–,–,–,–
CCCc1cc2c(=O)[nH]c(Cc3ccc(-c4ccccc4)cc3)nc2s1,> 30 µM,> 30 µM,> 10 µM,–,–,–,–
CC1CCc2c(sc3nc(-c4ccc(O)cc4)[nH]c(=O)c23)C1 (configuration not stated),22.9 µM,12.2 µM,4.31 µM,–,–,–,–
Cc1cc(-c2nc3sc4c(c3c(=O)[nH]2)CCCCC4)cc(C)c1O,8.31 µM,2.81 µM,0.49 µM,–,–,–,–
CC1CCc2c(sc3nc(Cc4ccccc4)[nH]c(=O)c23)C1 (configuration not stated),> 30 µM,> 30 µM,> 10 µM,–,–,–,–
Cc1cc(-c2nc3sc4c(c3c(=O)[nH]2)CCN(Cc2ccccc2)C4)cc(C)c1O,> 30 µM,> 30 µM,> 10 µM,–,–,–,–
COc1ccccc1-c1nc2sc3c(c2c(=O)[nH]1)CCC3,5.34 µM,2.22 µM,0.78 µM,–,–,–,–
COc1cccc(-c2nc3sc4c(c3c(=O)[nH]2)CCN(Cc2ccccc2)C4)c1,> 30 µM,> 30 µM,> 10 µM,–,–,–,–
O=c1[nH]c(-c2ccc(C(F)(F)F)cc2)nc2sc3c(c12)CCC3,14.7 µM,8.39 µM,1.53 µM,–,–,–,–
O=c1[nH]c(Cc2ccc(-c3ccccc3)cc2)nc2sc3c(c12)CCCCC3,> 30 µM,> 30 µM,> 10 µM,–,–,–,–
CCCc1cc2c(=O)[nH]c(-c3cccc(OC)c3)nc2s1,> 30 µM,> 30 µM,> 10 µM,–,–,–,–
CC1CCc2c(sc3nc(-c4ccc(C(F)(F)F)cc4)[nH]c(=O)c23)C1 (configuration not stated),> 30 µM,> 30 µM,> 10 µM,–,–,–,–
CN1CCc2c(sc3nc(-c4cccc(Br)c4)[nH]c(=O)c23)C1,8.31 µM,2.17 µM,1.04 µM,–,–,–,–
COc1cccc(-c2nc3sc4c(c3c(=O)[nH]2)CCCC4)c1,> 30 µM,> 30 µM,> 10 µM,–,–,–,–
O=c1[nH]c(-c2ccc(Br)cc2)nc2sc3c(c12)CCCC3,> 30 µM,> 30 µM,> 10 µM,–,–,–,–
CC1CCc2c(sc3nc(-c4ccccc4)[nH]c(=O)c23)C1 (configuration not stated),> 30 µM,> 30 µM,> 10 µM,–,–,–,–
O=c1[nH]c(-c2ccc(Br)cc2)nc2sc3c(c12)CCC3,> 30 µM,21.3 µM,8.94 µM,–,–,–,–
Cc1cc(-c2nc3sc4c(c3c(=O)[nH]2)CCCC4)cc(C)c1O,27.8 µM,24.9 µM,6.93 µM,–,–,–,–

Structure (SMILES),IC50 (MDA-MB-231 [1]),IC50 (MCF7 [2]),IC50 [3],Activity (MCF7 [4]),Activity (MDA-MB-231 [5]),Activity (MCF7 [6]),Activity (MDA-MB-231 [7])
CN1CCc2c(sc3nc(Cc4ccc(-c5ccccc5)cc4)[nH]c(=O)c23)C1,> 30 µM,> 30 µM,> 10 µM,–,–,–,–
CN1CCc2c(sc3nc(-c4ccc(C(F)(F)F)cc4)[nH]c(=O)c23)C1,22.2 µM,> 30 µM,> 10 µM,–,–,–,–
COc1cc(OC)c2c(=O)[nH]c(-c3cc(C)c(OCCO)c(C)c3)nc2c1 [APABETALONE],155 µM,140 µM,–,Active,Active,Active,Active
O=c1[nH]c(-c2ccc(O)cc2)nc2sc3c(c12)CCCC3,> 30 µM,22.8 µM,7.32 µM,–,–,–,–
COc1cccc(-c2nc(=O)c3c4c(sc3[nH]2)CC(C)CC4)c1 (configuration not stated),> 30 µM,> 30 µM,> 10 µM,–,–,–,–
Cc1cc(-c2nc3sc4c(c3c(=O)[nH]2)CCC(C)C4)cc(C)c1O (configuration not stated),9.42 µM,5.59 µM,3.24 µM,–,–,–,–
CC1CCc2c(sc3nc(Cc4ccc(-c5ccccc5)cc4)[nH]c(=O)c23)C1 (configuration not stated),> 30 µM,> 30 µM,> 10 µM,–,–,–,–
Cc1cc(-c2nc3sc4c(c3c(=O)[nH]2)CCC4)cc(C)c1O,23.1 µM,18.5 µM,6.38 µM,–,–,–,–
O=c1[nH]c(-c2cccc(Br)c2)nc2sc3c(c12)CCC3,> 30 µM,> 30 µM,> 10 µM,–,–,–,–
O=c1[nH]c(Cc2ccccc2)nc2sc3c(c12)CCC3,> 30 µM,> 30 µM,> 10 µM,–,–,–,–
O=c1[nH]c(-c2ccc(C(F)(F)F)cc2)nc2sc3c(c12)CCN(Cc1ccccc1)C3,> 30 µM,> 30 µM,> 10 µM,–,–,–,–
CN1CCc2c(sc3nc(-c4cccc(O)c4)[nH]c(=O)c23)C1,> 30 µM,> 30 µM,> 10 µM,–,–,–,–
O=c1[nH]c(Cc2ccccc2)nc2sc3c(c12)CCCCC3,5.8 µM,4.5 µM,0.82 µM,–,–,–,–
O=c1[nH]c(-c2ccc(C(F)(F)F)cc2)nc2sc3c(c12)CCCC3,> 30 µM,28.1 µM,> 10 µM,–,–,–,–
O=c1[nH]c(-c2cccc(Br)c2)nc2sc3c(c12)CCCCC3,> 30 µM,18.5 µM,5.73 µM,–,–,–,–
Oc1nc(-c2ccccc2)nc2sc3c(c12)CCCC3,> 30 µM,> 30 µM,> 10 µM,–,–,–,–
Cc1sc2c(c1C)C(c1ccc(Cl)cc1)=N[C@@H](CC(=O)OC(C)(C)C)c1nnc(C)n1-2,33 µM,28.8 µM,–,–,–,–,–
CC1CCc2c(sc3nc(-c4cccc(O)c4)[nH]c(=O)c23)C1 (configuration not stated),> 30 µM,> 30 µM,> 10 µM,–,–,–,–
CC1CCc2c(sc3nc(-c4ccc(Br)cc4)[nH]c(=O)c23)C1 (configuration not stated),> 30 µM,> 30 µM,> 10 µM,–,–,–,–
O=c1[nH]c(-c2ccc(O)cc2)nc2sc3c(c12)CCCCC3,3.29 µM,1.56 µM,0.56 µM,–,–,–,–
O=c1[nH]c(-c2ccc(F)cc2F)nc2sc3c(c12)CCCC3,> 30 µM,> 30 µM,> 10 µM,–,–,–,–
O=c1[nH]c(-c2cccc(O)c2)nc2sc3c(c12)CCCCC3,17.4 µM,13.2 µM,3.98 µM,–,–,–,–
O=c1[nH]c(-c2ccc(Br)cc2)nc2sc3c(c12)CCCCC3,> 30 µM,> 30 µM,> 10 µM,–,–,–,–
CCCc1cc2c(=O)[nH]c(-c3cccc(Br)c3)nc2s1,> 30 µM,> 30 µM,> 10 µM,–,–,–,–
CN1CCc2c(sc3nc(-c4ccc(O)cc4)[nH]c(=O)c23)C1,8.29 µM,5.48 µM,0.72 µM,–,–,–,–
